Wee1 stabilizer: blocks degradation of human Wee1 kinase. P30291. HeLa Luc-Wee1K328M stability, luciferase luminescence; 100% = proteasome inhibitor MG132 effect. reporter increase, % at 5 µM. 220,000 tested, 1.2% active. AID 1321;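 active means activation above the mean of all tested compounds plus 3 SD, set per screening run, cut at about 8.8% in these data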;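 further: cells exposed to compound for 20 h before luminescence read; 0% = DMSO alone and 100% = MG132 at 30 µM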
Target sequence (P30291 whole entry K328M): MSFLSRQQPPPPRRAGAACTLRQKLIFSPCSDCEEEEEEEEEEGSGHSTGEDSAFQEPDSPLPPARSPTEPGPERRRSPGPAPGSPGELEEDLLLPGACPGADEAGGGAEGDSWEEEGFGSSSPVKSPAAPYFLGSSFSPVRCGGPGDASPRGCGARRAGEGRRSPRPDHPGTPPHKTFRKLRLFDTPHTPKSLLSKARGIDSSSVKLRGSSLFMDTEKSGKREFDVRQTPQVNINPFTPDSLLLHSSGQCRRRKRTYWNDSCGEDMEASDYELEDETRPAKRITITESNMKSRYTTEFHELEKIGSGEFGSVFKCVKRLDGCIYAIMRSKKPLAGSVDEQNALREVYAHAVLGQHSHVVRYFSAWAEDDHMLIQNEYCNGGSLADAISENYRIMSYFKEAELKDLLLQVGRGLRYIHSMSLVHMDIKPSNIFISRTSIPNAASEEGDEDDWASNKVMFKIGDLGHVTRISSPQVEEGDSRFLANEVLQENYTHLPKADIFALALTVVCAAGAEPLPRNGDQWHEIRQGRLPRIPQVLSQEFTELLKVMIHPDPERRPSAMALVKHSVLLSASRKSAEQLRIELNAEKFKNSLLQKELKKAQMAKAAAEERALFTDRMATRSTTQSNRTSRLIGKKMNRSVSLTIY
PKD1 inh: PKD1 (human) kinase inhibition; inhibition, % (concentration not given with the values); AID 797; 200,000 tested, 0.056% active; Q15139; PKD1 kinase fluorescence polarization assay; in the data active means inhibition above about 50%
TRAIL sens C8: sensitizes caspase-8 expressing cells to TRAIL; 360,000 tested, 1% active; inhibition (viability loss, TRAIL sensitization), % at 10 µM; NB7+C8 cells + TRAIL, ATPlite viability luminescence;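 active means compounds causing at least 50% loss of cell viability in the single-dose screen, relative to plate controls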
FLuc inh counter: counter-screen for luciferase assay inhibitors: firefly luciferase inhibition; P08659; ATPLite firefly luciferase biochemical luminescence, 10 min; inhibition, % at 10 µM; 200,000 tested, 1.5% active; AID 1006;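 active means inhibition above about 50% when tested at 10 µM, limit read from the data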
FLuc act counter: affects firefly luciferase, flagging false hits in luciferase stimulation screens. P08659. ATPlite luciferase biochemical, luminescence, 10 min; 0 = ATP-free wells, 1 = DMSO control. activation factor at 10 µM. 200,000 tested, under 10 active;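 active means luciferase activation factor, scaled between plate controls, of at least 2 with compound at 10 µM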
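assay system = Luciferase/luciferin detection reagent, cell-free biochemical luciferase assay | also added = ATP substrate | times = 10 min post-reagent at room temperature | measured by = luminescence from luciferase reaction | measure = luciferase activation, seen as luminescence increase over controls | benchmarks = low control with PBS replacing ATP, high control enzyme plus ATP without compound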
PPC-1+TRAIL kill: compounds killing PPC-1 cancer cells with TRAIL present (potentiator screen, no TRAIL-free arm); 220,000 tested, 0.41% active; AID 1443; PPC-1 cells + TRAIL, ATPLite viability luminescence; cell killing (% activity), % at 4 µM or 5 µM;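 active means cell killing above 50% in the first pass at 4 µM, then a duplicate retest at 5 µM averaging 50% or more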;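 further: plate controls were cells with TRAIL plus DMSO for no effect and medium-only wells lacking cells for full effect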
PPC1 cytotox: kills PPC-1 cells | shares compounds with PPC-1+TRAIL kill | 1,200 tested, 50% active | PPC-1 viability, ATPlite luminescence, overnight | cytotoxicity, % at 5 µM | AID 1447;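 active means reconfirmed compounds whose average cytotoxicity reaches 50% or more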;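 further: 0% = DMSO-treated cells and 100% = wells holding medium but no cells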
* marks the source's active call; other numbers are inactive results; . = not tested or not shown. Rows were chosen to be rich in hits. Some 2.2% of all compounds tested hit in one or more screens of this group.

SMILES	Wee1 stabilizer	PKD1 inh	TRAIL sens C8	FLuc inh counter	FLuc act counter	PPC-1+TRAIL kill	PPC1 cytotox
Cc1ccc(C(=O)n2c(=S)nc3ccccn32)cc1	6	0	.	96*	0	91*	90*
O=C(O)c1cc(-c2ccc3c(c2)OCO3)nc2ccccc12	0	-2	22	45	0.6	28	.
Cc1cc(/C=C2/C(=N)N3C(=NC2=O)SN=C3S(C)(=O)=O)c(C)n1-c1ccccc1F	3	-2	85*	93*	0.1	68*	70*
Cc1ccccc1OCc1nnc(SCC(=O)Nc2ccc3nc(SCC(=O)NC(C)(C)C)sc3c2)n1C	9	-3	18	-3	1	-15	-13
O=C(N/N=C/c1ccccc1[N+](=O)[O-])c1ccc2c(c1)OCCO2	-1	.	93*	.	.	93*	93*
COc1ccc(C(=O)Nc2ccccc2C(=O)NCc2cccnc2)cc1OC	.	.	-1	.	.	.	.
O=C1c2ccccc2C(=O)C1c1ccc2ccccc2n1	0	5	84*	91*	0.1	84*	80*
COCCn1c(C)cc(/C=C2/SC(=O)N(C(C)C(=O)OC)C2=O)c1C (stereo not given)	0	.	63*	.	.	53*	44
O=C(CCl)N(Cc1cc(=O)[nH]c2ccccc12)c1ccccc1	.	.	47	.	.	.	.
CCOC(=O)c1sc(NC(C)=O)cc1C	0	-9	-6	-2	1	-20	.
Cc1ccc(-c2cc(=O)c3cc(C)ccc3[nH]2)cc1	1	4	86*	93*	0.1	79*	80*
O=C(Nc1ccccn1)c1ccc(C(=O)Nc2ccccn2)cc1	.	.	16	.	.	.	.
Cc1cccc(C)c1NC(=S)NC(C)(C)CO	-1	.	-7	.	.	19	.
c1ccc(-c2noc(-c3ccncc3)n2)nc1	-3	6	25	28	0.7	15	.
Cc1cnc(NC(=O)c2ccc(OCC3CCCO3)cc2)s1 (stereo not given)	-4	-6	87*	95*	0	83*	86*
CC(C)(C)NC(=O)/C(=C\c1ccccc1F)NC(=O)c1ccc([N+](=O)[O-])cc1	1	-9	-7	-4	1	6	.
O=c1cc(-c2ccccc2)ss1	.	.	-14	.	.	.	.
CCc1c(C)c2c(C)nn(-c3ccccc3)c2[nH]c1=O	-2	-3	5	-10	1.1	-6	.
CC(=O)Nc1ccc(NC(=O)c2cc(S(=O)(=O)N3CCCCC3)ccc2C)cc1	.	.	10	.	.	.	.
CCOc1ccc(C(=O)Nc2cc(C)ccn2)cc1	-3	-1	90*	97*	0	91*	90*
Cc1cnc(NC(=O)CSC(=S)N2CCOCC2)s1	-1	0	-2	-2	1	2	.
Cc1ccc(NC(=O)CSc2nnc(C3CC3)n2CC2CCCO2)c(C)c1 (stereo not given)	.	.	-3	.	.	.	.
CC(C)c1ccc(OCc2nc(-c3ccccn3)no2)c(Br)c1	1	2	15	36	0.6	-2	.
COc1ccc(NC(=O)Cn2c(=O)sc3ccccc32)cc1	0	1	-5	-1	1	12	.
Cc1nn(C)c(C(=O)N/N=C/c2ccc(Br)cc2)c1Cl	3	-4	-1	-2	1	18	.
SMILES	Wee1 stabilizer	PKD1 inh	TRAIL sens C8	FLuc inh counter	FLuc act counter	PPC-1+TRAIL kill	PPC1 cytotox
COC(=O)C[C@H]1N(S(=O)(=O)c2ccc(C)cc2)C(C(C)C)CC1(C(=O)OC)C(=O)OC (stereo not given in full)	.	.	-6	.	.	.	.
Cc1ccc(CSc2nc3ncccc3[nH]2)cc1	3	-1	67*	83*	0.2	49	48
CCn1ccc(C(=O)Nc2ccccc2Cl)n1	7	3	7	21	0.8	17	.
O=C(COc1ccccc1F)NCc1ccc(-n2cccc2)cc1	-3	-7	10	0	1	0	.
c1csc(-c2nnc(-c3ccc(N4CCOCC4)cc3)o2)c1	3	1	51*	71*	0.3	46	47
Cc1ccc(/C=C/c2nc3ccccc3s2)s1	-1	-5	67*	91*	0.1	85*	83*
Cc1c(N2C(=O)C3C4C=CC(C4)C3C2=O)c(=O)n(-c2ccccc2)n1C (stereo not given)	-3	.	-18	.	.	4	.
CC(NC(=O)c1ccccc1Cl)C1COc2ccccc2O1 (stereo not given)	4	0	-7	2	1	0	0
Cc1ccc(-c2nc(C#N)c(N3CCC(C(N)=O)CC3)o2)cc1	.	.	3	.	.	.	.
O=C(N/N=C\C=C\c1ccc2c(c1)OCO2)c1cccnc1	2	-1	1	25	0.8	2	.
O=C(CSc1n[nH]c(-c2ccccc2Cl)n1)NCc1cccc(C(=O)O)c1	0	-5	-2	-3	1	13	.
COc1ccc(-c2cc(=O)c3c(O)c(OC)c(O)cc3o2)cc1	3	-4	70*	90*	0.1	64*	64*
Cc1ccc2nc3ccc(N4CCN(C)CC4)nn3c(=O)c2c1	0	-1	19	47	0.5	19	.
C(=N\Nc1nc(-c2ccccn2)nc2ccccc12)/c1ccccc1	0	.	.	.	.	69*	73*
Cc1ccccc1C(=O)Nc1ccc2c(c1)OCO2	4	-1	41	74*	0.3	48	52*
COc1cc(SC)ccc1C(=O)Nc1ccc2c(c1)OCCO2	4	-4	66*	83*	0.2	68*	65*
Cc1nc2ccc(NC(=O)COc3ccccc3)cc2s1	4	-6	17	-2	1	1	2
CCCOc1ccc(C2(C(=O)O)CCCC2)cc1	0	-7	-10	-7	1.1	11	13
COc1ccc(C(=O)NNC(=O)c2ccccn2)cc1	-3	-10	89*	97*	0	86*	81*
Cn1c(C(=O)Nc2ccc3c(c2)OCO3)cc2sccc21	4	-5	32	53*	0.5	6	12
CCNC(=S)N/N=C/c1sc(N2CCCCC2)nc1-c1cccs1	0	4	23	62*	0.4	29	41
Cn1nccc1C(=O)N1CCCC(N2CCN(c3cccc(C(F)(F)F)c3)CC2)C1 (stereo not given)	.	.	9	.	.	.	.
N#C/C(=N\Nc1cccc(F)c1)C(=O)C1CC1	2	.	13	.	.	8	.
O=C(COC(=O)[C@H](Cc1ccccc1)NC(=O)c1ccco1)Nc1ccccc1	.	.	-3	.	.	.	.
CCOCCCNC(=O)CNC(=S)N(Cc1ccccc1F)C1CCCCC1	0	-3	0	0	1	6	.
